ChEMBL document CHEMBL4321861, “An Underlying Mechanism of Dual Wnt Inhibition and AMPK Activation: Mitochondrial Uncouplers Masquerading as Wnt Inhibitors” (J Med Chem, 2019)
Active and inactive are the calls of the source. The calls are words filed in the database; no cut-off is given here.

Columns and labels:
[1] = tested on: DLD-1; assay: Inhibition of mitochondrial oxidative phosphorylation in human DLD1 cells assessed as reduction in oxygen consumption rate by seahorse XFe96 analyser based assay; conditions: Mitochondria
Outline: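 DLD-1 cells, ~3×10^4 per well, seeded a day ahead; medium switched to Seahorse XF modified medium with 25 mM glucose and 1 mM pyruvate. Mitochondrial stress test: 1 μM oligomycin A, test compound in DMSO in place of FCCP, then 1.0 μM rotenone plus 1.0 μM antimycin A. OCR recorded; ATP production rate by real-time ATP rate assay.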

[2] = organism: Homo sapiens; assay: Inhibition of Wnt in human DLD1 cells assessed as reduction in Axin2 expression at 1 to 3 uM by Western blot analysis; type: cell-based
Outline: (§1)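 Colorectal cancer cells (DLD-1, LS174T, SW620) treated with a compound dose series in DMSO. Lysates immunoblotted for Axin2, c-Myc and cyclin D1. At least three independent repeats.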

[3] = organism: Homo sapiens; assay: Inhibition of Wnt in human DLD1 cells assessed as reduction in c-Myc expression at 1 to 3 uM by Western blot analysis; type: cell-based; outline: as §1
[4] = organism: Homo sapiens; assay: Inhibition of Wnt in human SW620 cells assessed as reduction in cyclin-D1 expression at 1 uM by Western blot analysis; type: cell-based; outline: as §1
[5] = tested on: LS174T; assay: Inhibition of Wnt in human LS174T cells assessed as reduction in cyclin-D1 expression at 1 uM by Western blot analysis; type: cell-based; outline: as §1
[6] = biological target: T1, AMP-activated protein kinase, AMPK (Homo sapiens) (UniProt P54646+O43741+P54619+Q9UGJ0+Q9Y478+Q13131+Q9UGI9); assay: Activation of AMPK in human LS174T cells assessed as increase in AMPK phosphorylation at T172 residue at 3 uM by Western blot analysis; type: cell-based
Outline: (§2)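 Cells lysed in 50 mM HEPES, 100 mM NaCl, 2 mM EDTA, 1% glycerol, 50 mM NaF, 1 mM Na3VO4, 1% Triton X-100 with protease inhibitors. Western blot probed for total and phospho-AMPK and total and phospho-ACC, with actin loading control. Compounds given in DMSO. At least three independent repeats.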

[7] = organism: Homo sapiens; assay: Inhibition of Wnt in human SW620 cells assessed as reduction in c-Myc expression at 1 uM by Western blot analysis; type: cell-based; outline: as §1
[8] = tested on: HEK293; assay: Inhibition of LiCl-activated Wnt signaling in HEK293 cells at 3 uM in presence of AMPK inhibitor compound C by TOPFlash reporter gene assay; type: cell-based; conditions: Homo sapiens
Outline: (§3)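 Stable HEK293T Super 8xTOPFlash reporter line (pGL4.83 backbone, puromycin-selected), stimulated with 25 mM LiCl to stabilize β-catenin. Treated with compound in DMSO or DMSO. Luciferase read in 96- or 24-well format. AMPK inhibitor compound C used at 5 μM where applied. At least three independent repeats.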

[9] = tested on: HEK293; assay: Effect on FOP reporter expression in LiCl-induced HEK293T cells incubated for 24 hrs by luciferase reporter gene assay; type: functional, cell-based; conditions: Homo sapiens
Outline: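 HEK293T cells transiently transfected with Super 8x TOPFlash or 8x FOPFlash plus control Renilla reporter. Wnt signaling activated with LiCl or Wnt3A. Cells treated with DMSO or compound in DMSO. Luciferase activity read.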

[10] = biological target: T1, AMP-activated protein kinase, AMPK (Homo sapiens); assay: Activation of AMPK in human LS174T cells assessed as […] phosphorylation at S79 residue at 3 uM by Western blot analysis; type: cell-based; outline: as §2
[11] = tested on: DLD-1; assay: Induction of mitochondrial membrane potential disruption in human DLD1 cells measured after 2 hrs by TMRM staining based fluorescence microscopic analysis; conditions: Mitochondria
Outline: (§4)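 Cells grown one day in 24-well plates: DLD-1 in DMEM + 10% serum, LS174T in RPMI1640 + 5% serum. Treated 2 h with compound in DMSO or DMSO, then stained with 100 nM TMRM for 15 min. Rinsed once with PBS and imaged by fluorescence microscopy at 568 nm.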

[12] = organism: Homo sapiens; assay: Inhibition of Wnt in human SW620 cells assessed as reduction in Axin2 expression at 1 uM by Western blot analysis; type: cell-based; outline: as §1
[13] = tested on: LS174T; assay: Induction of mitochondrial membrane potential disruption in human LS174T cells measured after 2 hrs by TMRM staining based fluorescence microscopic analysis; conditions: Mitochondria; outline: as §4
[14] = tested on: LS174T; assay: Inhibition of Wnt in human LS174T cells assessed as reduction in Axin2 expression at 1 uM by Western blot analysis; type: cell-based; outline: as §1
[15] = tested on: LS174T; assay: Inhibition of Wnt in human LS174T cells assessed as reduction in c-Myc expression at 1 uM by Western blot analysis; type: cell-based; outline: as §1
[16] = tested on: HEK293; assay: Inhibition of LiCl-activated Wnt signaling in HEK293 cells at 0.3 to 3 uM by TOPFlash reporter gene assay; type: cell-based; conditions: Homo sapiens; outline: as §3
[17] = tested on: DLD-1; assay: Cytotoxicity against human DLD1 cells assessed as reduction in cell viability by Vi-Cell XR cell viability analyzer-based assay; type: functional
Outline: (§5)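 Colon cancer cells plated at 3.5×10^4 per well in 12-well plates. LS174T were in EMEM + 10% FBS; DLD-1 were in DMEM + 10% FBS. After 24 h, compound in DMSO added (DMSO control). Cell number and viability counted on a Vi-Cell XR analyzer. Triplicate wells.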

[18] = organism: Homo sapiens; assay: Inhibition of Wnt in human DLD1 cells assessed as reduction in cyclin-D1 expression at 1 to 3 uM by Western blot analysis; type: cell-based; outline: as §1
[19] = tested on: LS174T; assay: Cytotoxicity against human LS174T cells assessed as reduction in cell viability by Vi-Cell XR cell viability analyzer-based assay; type: functional; outline: as §5
[20] = tested on: Liver; assay: Uncoupling of mitochondrial oxidative phosphorylation in mouse liver mitochondria assessed as increase in oxygen consumption rate at 1 to 5 uM in presence of oligomycin A by seahorse XFe96 analyser based assay
Outline: (§6)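 Mouse liver mitochondria isolated by differential centrifugation in mannitol/sucrose/HEPES/EGTA buffer, pH 7.2. Loaded at 6 μg/well in KCl/HEPES/MgCl2/KH2PO4 respiration buffer, pH 7.2, at 37 °C. OCR measured on XFe96.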

[21] = biological target: T1, AMP-activated protein kinase, AMPK (Homo sapiens); assay: Activation of AMPK (unknown origin) assessed as increase in AMPK phosphorylation at T172 residue at 3 uM by Western blot analysis; type: protein-complex assay; outline: as §2
[22] = biological target: T1, AMP-activated protein kinase, AMPK (Homo sapiens); assay: Activation of AMPK (unknown origin) assessed as […] phosphorylation at S79 residue at 3 uM by Western blot analysis; type: protein-complex assay; outline: as §2
[23] = tested on: DLD-1; assay: Uncoupling of mitochondrial oxidative phosphorylation in human DLD1 cells assessed as increase in oxygen consumption rate at 3 uM in presence of oligomycin A by seahorse XFe96 analyser based assay; conditions: Mitochondria
Outline: (§7)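 DLD-1 cells, about 3×10^4 per XF96 well, in XF medium with 25 mM glucose and 1 mM pyruvate. Mito stress sequence: oligomycin A 1 μM, then test compound 3 μM in DMSO in place of FCCP (FCCP 1 μM as control), then rotenone/antimycin A 1 μM each. Oxygen consumption rate recorded.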

[24] = tested on: HEK293; assay: Inhibition of LiCl-activated Wnt signaling in HEK293 cells at 3 uM by TOPFlash reporter gene assay; type: cell-based; conditions: Homo sapiens; outline: as §3
[25] = tested on: Liver; assay: Uncoupling of mitochondrial oxidative phosphorylation in mouse liver mitochondria assessed as increase in oxygen consumption rate in presence of oligomycin A by seahorse XFe96 analyser based assay; outline: as §6
[26] = tested on: DLD-1; assay: Induction of mitochondrial dysfunction in human DLD1 cells assessed as reduction in mitochondrial ATP production at 3 uM by Seahorse XF real-time assay; conditions: Mitochondria
Outline: (§8)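 About 3×10^4 cells seeded per well in XF96 plates. Next day medium switched to Seahorse XF medium with 25 mM glucose and 1 mM pyruvate. Compound given at 3 μM in DMSO; FCCP 1 μM as reference. Mitochondrial and glycolytic ATP production rates measured by XF Real-Time ATP Rate Assay.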

[27] = tested on: LS174T; assay: Induction of mitochondrial dysfunction in human LS174T cells assessed as reduction in mitochondrial ATP production at 3 uM by Seahorse XF real-time assay; conditions: Mitochondria; outline: as §8
[28] = tested on: DLD-1; assay: Uncoupling of mitochondrial oxidative phosphorylation in human DLD1 cells at 3 uM in presence of oligomycin A by seahorse XFe96 analyser based assay; conditions: Mitochondria; outline: as §7
[29] = tested on: LS174T; assay: Inhibition of LiCl-induced Wnt signaling in human LS174T cells assessed as reduction in beta-catenin accumulation; type: cell-based
[30] = tested on: DLD-1; assay: Induction of mitochondrial membrane potential disruption in human DLD1 cells at 3 uM measured after 2 hrs by TMRM staining based fluorescence microscopic analysis; conditions: Mitochondria; outline: as §4
[31] = tested on: DLD-1; assay: Induction of mitochondrial dysfunction in human DLD1 cells assessed as increase in glycolytic ATP production at 3 uM by Seahorse XF real-time assay; conditions: Mitochondria; outline: as §8
[32] = tested on: HEK293; assay: Inhibition of LiCl-activated Wnt signaling in HEK293 cells at 0.5 uM by TOPFlash reporter gene assay; type: cell-based; conditions: Homo sapiens; outline: as §3
[33] = tested on: LS174T; assay: Induction of mitochondrial membrane potential disruption in human LS174T cells at 3 uM measured after 2 hrs by TMRM staining based fluorescence microscopic analysis; conditions: Mitochondria; outline: as §4
[34] = tested on: LS174T; assay: Induction of mitochondrial dysfunction in human LS174T cells assessed as increase in glycolytic ATP production at 3 uM by Seahorse XF real-time assay; conditions: Mitochondria; outline: as §8

| SMILES | Activity [6] | Activity [10] | Activity [21] | Activity [22] | Activity [23] | inhibition [1] | inhibition [2] | inhibition [3] | inhibition [4] | inhibition [5] | inhibition [7] | inhibition [8] | Activity [9] | inhibition [12] | inhibition [14] | inhibition [15] | IC50 [17] | inhibition [18] | IC50 [19] | inhibition [24] | further results |
| --- | --- | --- | --- | --- | --- | --- | --- | --- | --- | --- | --- | --- | --- | --- | --- | --- | --- | --- | --- | --- | --- |
| CCCCCCC1C(=O)O[C@H](C)[C@H](NC(=O)c2cccc(NC=O)c2O)C(=O)O[C@@H](C)[C@@H]1OC(=O)CC(C)C (some centres undefined) | – | – | – | – | – | Active | – | – | – | – | – | – | – | – | – | – | – | – | – | – | – |
| O=C(Nc1ccc(C(F)(F)F)cc1)Nc1cc(F)c(F)c(F)c1 | Active | Active | – | – | – | – | Active | Active | Active | Active | Active | Active | inactive | Active | Active | Active | 540 nM | Active | 550 nM | – | Activity [11]: Active; Activity [13]: Active; inhibition [16]: Active |
| CC[C@@H]1/C=C/C=C/C[C@H](C)[C@@H](O)[C@](C)(O)C(=O)[C@H](C)[C@@H](O)[C@H](C)C(=O)[C@H](C)[C@@H](O)[C@H](C)/C=C/C(=O)O[C@H]2[C@@H](C)[C@@H](CC1)O[C@@]1(CC[C@@H](C)[C@@H](C[C@@H](C)O)O1)[C@@H]2C | – | – | – | – | – | Active | – | – | – | – | – | – | – | – | – | – | – | – | – | – | – |
| O=C(Nc1nnc(C(F)(F)F)s1)NC(CC(F)(F)F)(C(F)(F)F)C(F)(F)F | Active | Active | – | – | Active | – | Active | Active | Active | Active | Active | Active | inactive | Active | Active | Active | 960 nM | Active | 800 nM | – | Activity [26]: Active; Activity [27]: Active; Activity [28]: Active; inhibition [29]: Active; Activity [30]: Active; Activity [31]: Active; inhibition [32]: inactive; Activity [33]: Active; Activity [34]: Active |

Second part, led by results:

| Activity [6] | Activity [10] | Activity [21] | Activity [22] | Activity [23] | SMILES | inhibition [1] | inhibition [2] | inhibition [3] | inhibition [4] | inhibition [5] | inhibition [7] | inhibition [8] | Activity [9] | inhibition [12] | inhibition [14] | inhibition [15] | IC50 [17] | inhibition [18] | IC50 [19] | inhibition [24] | further results |
| --- | --- | --- | --- | --- | --- | --- | --- | --- | --- | --- | --- | --- | --- | --- | --- | --- | --- | --- | --- | --- | --- |
| – | – | inactive | inactive | inactive | CN(c1ccc([N+](=O)[O-])c2ccccc12)S(=O)(=O)c1cc(Cl)ccc1Cl | – | – | – | – | – | – | – | – | – | – | – | – | – | – | inactive | Activity [20]: inactive |
| – | – | Active | Active | – | O=[N+]([O-])c1ccc(NS(=O)(=O)c2cc(Cl)ccc2Cl)c2ccccc12 | – | – | – | – | – | – | – | – | – | – | – | – | – | – | Active | Activity [25]: Dose-dependent effect |
